Measured values: ChEMBL document CHEMBL1153632, “HCV NS5B polymerase inhibitors 1: Synthesis and in vitro activity of 2-(1,1-dioxo-2H-[1,2,4]benzothiadiazin-3-yl)-1-hydroxynaphthalene derivatives” (Bioorg Med Chem Lett, 2009)

Assays:
Hepatitis C virus = test: Antiviral activity against HCV 1b infected in human HuH7 cells after 46 to 50 hrs by luc/neo ET replicon assay; format: functional, organism-based, Hepacivirus hominis; details: genotype 1b, Huh-7
Summary of the method: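 Huh-7 cells stably carrying luc/neo ET replicon, grown in DMEM with 10% FCS, were seeded at 5 × 10³ cells/well. Serially diluted compounds were added about 24 h after plating, at 1% final DMSO. After 46–50 h exposure, cells were lysed with BrightGLO reagent for 2 min at 20 °C and luminescence was read.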

[1] = Inhibition of HCV isolate HC-J4 NS5B deltaC21 polymerase; set-up: species or system Hepatitis C virus isolate HC-J4
Summary of the method: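 Genotype 1b J4 ΔC21 enzyme (5 nM) in 20 mM Tris pH 7.5 with 5 mM MgCl₂, 5 mM KCl, 1 mM EDTA, 2 mM DTT and 0.01% BSA, room temperature. Serial DMSO dilutions were preincubated with enzyme for 5 min. Reaction was started with 250 nM 5′-biotin-rU₁₂ primer, poly-rA template, UTP and ³H-UTP, in 5% DMSO, and run 2 h. Stopped with EDTA/streptavidin SPA beads, then CsCl; scintillation counting.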

[2] = Inhibition of HCV 1a NS5B polymerase; set-up: species or system Hepatitis C virus subtype 1a
[3] = Cytotoxicity against human HuH7 cells; format: cell-based, Huh-7

SMILES	EC50 (Hepatitis C virus) [µM]	IC50 [1] [µM]	IC50 [2] [µM]	CC50 [3] [µM]
CC(C)CCn1c(=O)c(C2=NS(=O)(=O)c3ccccc3N2)c(O)c2ccccc21	0.417			
CC(C)CC[C@@]1(C)C(=O)C(C2=NS(=O)(=O)c3cc(NS(C)(=O)=O)ccc3N2)=C(O)c2ccccc21		0.00033	0.00125	
COc1c(C2=NS(=O)(=O)c3ccccc3N2)cc(CCC(C)C)c2ccccc12	9.5	27		13
COc1c(C2=NS(=O)(=O)c3cc(NS(C)(=O)=O)ccc3N2)c(OC)c2ccccc2c1CCC(C)C	> 100	0.63		40
COc1c(C2=NS(=O)(=O)c3cc(NS(C)(=O)=O)ccc3N2)cc(CCC(C)C)c2ccccc12	21	0.048		51
CC(C)CCc1c(O)c2c(c3ccccc13)OCN1C2=NS(=O)(=O)c2cc(NS(C)(=O)=O)ccc21	34	0.53		> 100
COc1c(C2=NS(=O)(=O)c3cc(NS(C)(=O)=O)ccc3N2)c(O)c2ccccc2c1CCC(C)C	2.9	0.037		120
CC(C)CCc1c(F)c(C2=NS(=O)(=O)c3cc(NS(C)(=O)=O)ccc3N2)c(O)c2ccccc12	2.7	0.031		> 100
CC(C)CCc1c2c(c(O)c3ccccc13)C1=NS(=O)(=O)c3cc(NS(C)(=O)=O)ccc3N1CO2	> 100	8.7		> 100
CC(C)CCc1cc(C2=NS(=O)(=O)c3ccccc3N2)c(O)c2ccccc12	26	8.4		37
CC(C)CCc1cc(C2=NS(=O)(=O)c3cc(NS(C)(=O)=O)ccc3N2)c(O)c2ccccc12	4.3	0.15		> 100
CC(C)CCc1c(F)c(C2=NS(=O)(=O)c3ccccc3N2)c(O)c2ccccc12	19	0.11		12
CC(C)CCC1(O)C(=O)C(C2=NS(=O)(=O)c3cc(NS(C)(=O)=O)ccc3N2)=C(O)c2ccccc21 (stereo not given)	0.019	< 0.005		> 100
CC(C)CCc1c2c(c(O)c3ccccc13)C1=Nc3ccc(NS(C)(=O)=O)cc3S(=O)(=O)N1CO2	8.4	0.49		33
COc1c(C2=NS(=O)(=O)c3cc(NS(C)(=O)=O)ccc3N2)c(O)c(CCC(C)C)c2ccccc12	1.1	0.005		110
CC(C)CCc1c(O)c2c(c3ccccc13)OCN1C2=Nc2ccc(NS(C)(=O)=O)cc2S1(=O)=O	12	1.3		35
